PPC-1+TRAIL kill – compounds killing PPC-1 cancer cells with TRAIL present, primary screen, TRAIL potentiator project, ATPLite luminescence, uHTS; cell killing (% activity), % at 4 µM or 5 µM; 0.41% of 220,000 active; PPC-1 cells + TRAIL, ATPLite viability luminescence; AID 1443, 2008;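 active = cell killing above 50% in the first pass at 4 µM, then a duplicate retest at 5 µM averaging 50% or more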;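 note: plate controls were cells with TRAIL plus DMSO for no effect and medium-only wells lacking cells for full effect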
Platelet DG rel – inhibitors of platelet dense granule secretion, primary screen, cell-based, MLPCN, human platelets; inhibition, %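 (compounds screened at 7.5 µM in platelet-rich plasma)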; human platelet-rich plasma, SFLLRN dense granule ATP release, luminescence; 0.22% of 300,000 active;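 active = mean replicate score, as percent of positive control, at or above 50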
FLuc inh counter – firefly luciferase enzyme inhibitors, primary screen, artefact control for luciferase-based inhibitor screens, biochemical, luminescence, ATPLite. Luciferin 4-monooxygenase (Photinus pyralis), P08659. 10 min. inhibition, % at 10 µM. 1.5% of 200,000 active;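 active = inhibition above about 50% when tested at 10 µM, limit read from the data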
Target sequence (P08659 whole entry, looked up): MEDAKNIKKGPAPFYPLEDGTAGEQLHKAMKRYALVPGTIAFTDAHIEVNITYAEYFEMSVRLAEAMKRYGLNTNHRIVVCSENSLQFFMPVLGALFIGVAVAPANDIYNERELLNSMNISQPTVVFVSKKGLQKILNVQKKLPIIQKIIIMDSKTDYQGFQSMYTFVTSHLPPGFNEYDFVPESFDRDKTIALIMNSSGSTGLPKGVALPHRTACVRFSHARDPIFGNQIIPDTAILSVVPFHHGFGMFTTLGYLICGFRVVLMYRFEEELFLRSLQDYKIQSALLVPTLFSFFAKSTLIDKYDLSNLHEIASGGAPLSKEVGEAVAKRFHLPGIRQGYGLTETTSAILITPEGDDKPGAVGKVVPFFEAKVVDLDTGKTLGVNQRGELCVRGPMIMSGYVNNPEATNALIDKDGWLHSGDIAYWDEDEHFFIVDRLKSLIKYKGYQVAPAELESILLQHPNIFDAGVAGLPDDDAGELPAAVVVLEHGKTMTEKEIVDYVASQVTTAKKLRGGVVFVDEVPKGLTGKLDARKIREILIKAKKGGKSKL
FLuc stim CS – FLuc activators, initial screening, artefact control for FLuc-dependent activation tests, biochemical, ATPlite luminescence; Luciferin 4-monooxygenase (Photinus pyralis), P08659; ATPlite luciferase biochemical, 10 min; 0 = ATP-free wells, 1 = DMSO control; activation factor at 10 µM; 200,000 tested, under 10 active; AID 1027, 2008;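 active = luciferase activation factor, scaled between plate controls, of at least 2 with compound at 10 µM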
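System: cell-free luciferase reagent; medium: PBS as buffer for the ATP substrate; doses: test compounds dosed from 2 mM stocks in 100% DMSO; incubation: 10 min, room temperature; measured by: luminescence from luciferase reaction; read-out: luciferase activation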
TRAIL sens C8 – viability loss with TRAIL in NB7+C8 cells, primary screen, TRAIL sensitizer project, cell-based, ATPlite luminescence. inhibition (viability loss, TRAIL sensitization), % at 10 µM. 1% of 360,000 active. AID 624354, 2012;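 active = compounds causing at least 50% loss of cell viability in the single-dose screen, relative to plate controls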
Numbers without * were called inactive. In the library only some 1.6% were active in any assay of this set; here they are far more common.

Results for CC(=O)Nc1ccc(-c2cn3cc(C)ccc3n2)cc1 ?
PPC-1+TRAIL kill: 40; Platelet DG rel: 9; FLuc inh counter: 84*; FLuc stim CS: 0.2; TRAIL sens C8: 45

Results for COC(=O)CNc1c(-c2ccccn2)nc2ccc(Br)cn12 ?
PPC-1+TRAIL kill: 31; Platelet DG rel: 33; FLuc inh counter: 77*; FLuc stim CS: 0.2; TRAIL sens C8: 21

How did COc1ccccc1C(=O)Nc1ccc(C2=NNC(=O)CC2C)cc1 (stereo not drawn) do in these assays?
PPC-1+TRAIL kill: 11; Platelet DG rel: 88*; FLuc inh counter: 11; FLuc stim CS: 0.9; TRAIL sens C8: -12

How did CCNC1=C(Cl)C(=O)c2ccccc2C1=O do in these assays?
PPC-1+TRAIL kill: 7; Platelet DG rel: -12; FLuc inh counter: -1; FLuc stim CS: 1; TRAIL sens C8: 3

What do the screens show for `Cc1cccc(/C=N/NC(=O)c2ccc3c(c2)OCCO3)c1O`?
Platelet DG rel: 38; TRAIL sens C8: 76*

How did CN1CC(O)(C(O)C(O)C(O)CO)SC1=S (stereo not drawn) do in these assays?
TRAIL sens C8: -7

How did COC(=O)[C@]12CCCCC=C1N(Cc1cccc3ccccc13)C(=O)[C@H](CC(=O)N1CCN(C(=O)C3CC3)CC1)C2 do in these assays?
TRAIL sens C8: 17

Results for Cc1ccccc1-n1c(=O)cc(N2CCN(C(=O)c3ccco3)CC2)[nH]c1=O ?
Platelet DG rel: 52*; FLuc inh counter: -1; FLuc stim CS: 1; TRAIL sens C8: -9

Results for CCOC(=O)c1sc(NC(=O)C2CCC2)cc1C ?
PPC-1+TRAIL kill: 33; Platelet DG rel: -3; FLuc inh counter: 50*; FLuc stim CS: 0.5; TRAIL sens C8: 17

What do the screens show for `CC(C)(C)c1ccc(C(=O)NC(=S)NNC(=O)c2cccs2)cc1`?
PPC-1+TRAIL kill: 24; Platelet DG rel: 52*; FLuc inh counter: 12; FLuc stim CS: 0.9; TRAIL sens C8: 26

What do the screens show for `COc1ccc(OCC(=O)N/N=C(\C)c2cc3ccccc3o2)cc1`?
PPC-1+TRAIL kill: 40; Platelet DG rel: 10; FLuc inh counter: 81*; FLuc stim CS: 0.2; TRAIL sens C8: 64*

Results for CCC(=O)Nc1ccc(C2C(=O)c3ccccc3C2=O)cc1 ?
Platelet DG rel: 14; TRAIL sens C8: 73*

Results for O=C1C(=Cc2cccs2)C(=O)c2ccccc21 ?
PPC-1+TRAIL kill: -1; Platelet DG rel: -5; FLuc inh counter: 53*; FLuc stim CS: 0.5; TRAIL sens C8: 1

Results for CN1CCN(c2ccc(-c3cc(NC=O)c4ncc(-c5ccccc5)n4c3)cc2)CC1 ?
TRAIL sens C8: 30

Results for CC1(C)OC(=O)C2=C(C[C@@H](CCc3ccccc3)O[C@H]2C2CCCC2)O1 ?
TRAIL sens C8: 9

Results for CN(C)CCN1CCN(C2CN(Cc3cn(Cc4ccc(F)cc4)nn3)S(=O)(=O)C2)CC1 (stereo not drawn) ?
TRAIL sens C8: -4

Results for COc1ccc(C(=O)N[C@H](C(=O)Nc2nc3ccccc3[nH]2)C(C)C)cc1 ?
PPC-1+TRAIL kill: 14; Platelet DG rel: -4; FLuc inh counter: 53*; FLuc stim CS: 0.5; TRAIL sens C8: 28

What do the screens show for `CCC(=O)N1Cc2cc(C(=O)Nc3nccs3)nc(-c3cccc(-c4ccccc4OC)c3)c2[C@H]1CCO`?
TRAIL sens C8: 13

What do the screens show for `Cc1ccccc1C(=O)NCCN1CCC(n2c(=O)[nH]c3ccccc32)CC1`?
TRAIL sens C8: 1

What do the screens show for `O=C1NC[C@@H](CCCCN2CCN(CC3CCCCC3)C(=O)C2=O)N(CCC2CCCCC2)C1=O`?
TRAIL sens C8: 1

How did COc1ccc2nc3sc(C(=O)N4CCN(C)CC4)cc3cc2c1 do in these assays?
PPC-1+TRAIL kill: 1; Platelet DG rel: 5; FLuc inh counter: 3; FLuc stim CS: 1; TRAIL sens C8: 12

Results for Cc1cccc(-n2ncc3c(N4CC(C)CC(C)C4)ncnc32)c1 (stereo not drawn) ?
PPC-1+TRAIL kill: 14; Platelet DG rel: -3; FLuc inh counter: 19; FLuc stim CS: 0.8; TRAIL sens C8: 20

How did O=C(NC(=Nc1nc2ccccc2o1)NC(=O)c1ccccc1)c1ccccc1 do in these assays?
PPC-1+TRAIL kill: 9; Platelet DG rel: 3; FLuc inh counter: -4; FLuc stim CS: 1; TRAIL sens C8: -16

How did O=C(Nc1nc2ccccc2s1)c1ccc([N+](=O)[O-])o1 do in these assays?
Platelet DG rel: 7; TRAIL sens C8: 16

What do the screens show for `Oc1[nH]c(N=C2N=c3ccccc3=N2)c2ccccc12`?
PPC-1+TRAIL kill: 28; Platelet DG rel: 18; TRAIL sens C8: 65*

Results for Clc1ccc(/C=C/c2ncc3ccccn23)cc1 ?
Platelet DG rel: 19; FLuc inh counter: 67*; FLuc stim CS: 0.3; TRAIL sens C8: 1

What do the screens show for `CCOC(=O)C1=C(Nc2ccc(OC)cc2)OCC1=O`?
PPC-1+TRAIL kill: 0; Platelet DG rel: -3; TRAIL sens C8: 9

What do the screens show for `Cn1cccc1/C=C1\CCc2ccccc2C1=O`?
PPC-1+TRAIL kill: 8; Platelet DG rel: 67*; FLuc inh counter: 70*; FLuc stim CS: 0.3; TRAIL sens C8: 61*

Results for Cc1ccc(-c2nc(-c3ccncc3)no2)cc1 ?
Platelet DG rel: 5; TRAIL sens C8: 27

What do the screens show for `O=C(O)CSc1cc(C(=O)c2ccccc2O)cn2c(=O)c3c(-c4ccccc4)csc3nc12`?
PPC-1+TRAIL kill: 5; Platelet DG rel: -22; FLuc inh counter: 41; FLuc stim CS: 0.6; TRAIL sens C8: -20

What do the screens show for `O=C(Nc1ccccn1)c1ccccc1`?
TRAIL sens C8: 4

How did CCC(=O)N1CCCc2cc(S(=O)(=O)N3CCN(c4ccccc4F)CC3)ccc21 do in these assays?
PPC-1+TRAIL kill: 8; Platelet DG rel: 6; FLuc inh counter: -8; FLuc stim CS: 1.1; TRAIL sens C8: 83*

What do the screens show for `COc1ccc(NC(=O)c2cc(C3CCCCN3C(=O)c3ccccc3)on2)c(C)c1` (stereo not drawn)?
TRAIL sens C8: -22

How did COc1ccc(C(O)c2ncc(-c3ccc4ccccc4c3)[nH]2)cc1F (stereo not drawn) do in these assays?
TRAIL sens C8: -7

Results for Nc1c(-c2cccs2)cnc2c(-c3ccc(F)cc3)cnn12 ?
Platelet DG rel: -4; TRAIL sens C8: 61*

Screens deposited in PubChem by several laboratories.
